# From ChEMBL document CHEMBL1156668, “Synthesis and antimicrobial activity of novel sulfone-linked bis heterocycles” (2008)
# What was measured:
# Type in all cases: functional
# [1] = test system: Fusarium solani; test: Antifungal activity against Fusarium solani at 200 ug after 48 hrs by agar disc-diffusion method; conditions: read-out: IZ
# How it was run: (§1)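 Fungal strains from NCIM, Pune, were tested by disc diffusion on nutrient agar. Sterile 6 mm paper discs moistened with the compound solution in DMSO were placed on plates pre-inoculated with each fungus. Plates were incubated at 37 °C, and the inhibition-zone diameter was read after 48 h.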
# [2] = test system: Escherichia coli; test: Antibacterial activity against Escherichia coli at 100 ug after 24 hrs by agar disc-diffusion method; conditions: read-out: IZ
# How it was run: (§2)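 Agar disc diffusion on nutrient agar with bacterial strains from NCIM, Pune. Sterile 6 mm filter-paper discs were wetted with compound in DMSO and placed on plates already inoculated with each organism. Plates were incubated at 37 °C, and the diameter of the growth-inhibition zone was measured after 24 h.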
# [3] = test system: Aspergillus niger; test: Antifungal activity against Aspergillus niger at 200 ug after 48 hrs by agar disc-diffusion method; conditions: read-out: IZ; how it was run: as §1
# [4] = test system: Klebsiella pneumoniae; test: Antibacterial activity against Klebsiella pneumoniae at 100 ug after 24 hrs by agar disc-diffusion method; conditions: read-out: IZ; how it was run: as §2
# [5] = test system: Bacillus subtilis; test: Antibacterial activity against Bacillus subtilis at 200 ug after 24 hrs by agar disc-diffusion method; conditions: read-out: IZ; how it was run: as §2
# [6] = test system: Escherichia coli; test: Antibacterial activity against Escherichia coli at 200 ug after 24 hrs by agar disc-diffusion method; conditions: read-out: IZ; how it was run: as §2
# [7] = test system: Klebsiella pneumoniae; test: Antibacterial activity against Klebsiella pneumoniae at 200 ug after 24 hrs by agar disc-diffusion method; conditions: read-out: IZ; how it was run: as §2
# [8] = test system: Staphylococcus aureus; test: Antibacterial activity against Staphylococcus aureus at 200 ug after 24 hrs by agar disc-diffusion method; conditions: read-out: IZ; how it was run: as §2
# [9] = test system: Bacillus subtilis; test: Antibacterial activity against Bacillus subtilis at 100 ug after 24 hrs by agar disc-diffusion method; conditions: read-out: IZ; how it was run: as §2
# [10] = test system: Aspergillus niger; test: Antifungal activity against Aspergillus niger at 100 ug after 48 hrs by agar disc-diffusion method; conditions: read-out: IZ; how it was run: as §1
# [11] = test system: Curvularia lunata; test: Antifungal activity against Curvularia lunata at 100 ug after 48 hrs by agar disc-diffusion method; conditions: read-out: IZ; how it was run: as §1
# [12] = test system: Curvularia lunata; test: Antifungal activity against Curvularia lunata at 200 ug after 48 hrs by agar disc-diffusion method; conditions: read-out: IZ; how it was run: as §1
# [13] = test system: Staphylococcus aureus; test: Antibacterial activity against Staphylococcus aureus at 100 ug after 24 hrs by agar disc-diffusion method; conditions: read-out: IZ; how it was run: as §2
# [14] = test system: Fusarium solani; test: Antifungal activity against Fusarium solani at 100 ug after 48 hrs by agar disc-diffusion method; conditions: read-out: IZ; how it was run: as §1
# [15] = test system: Staphylococcus aureus; test: Antibacterial activity against Staphylococcus aureus after 24 hrs by microdilution susceptibility method
# How it was run: (§3)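 Microdilution susceptibility test on bacterial strains from NCIM, Pune. Microorganism suspensions were inoculated into wells containing the compound and incubated at 36 °C for 24 h. MIC was taken as the lowest concentration showing no turbidity, meaning complete inhibition of visible growth.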
# [16] = test system: Klebsiella pneumoniae; test: Antibacterial activity against Klebsiella pneumoniae after 24 hrs by microdilution susceptibility method; how it was run: as §3
# [17] = test system: Escherichia coli; test: Antibacterial activity against Escherichia coli after 24 hrs by microdilution susceptibility method; how it was run: as §3
# [18] = test system: Bacillus subtilis; test: Antibacterial activity against Bacillus subtilis after 24 hrs by microdilution susceptibility method; how it was run: as §3
# [19] = test system: Fusarium solani; test: Antifungal activity against Fusarium solani after 48 hrs by microdilution susceptibility method
# How it was run: (§4)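 Broth microdilution with fungi from NCIM, Pune. Fungal suspensions were added to wells containing the compound and incubated at 36 °C for 48 h. MIC was recorded as the lowest concentration with no turbidity, that is, no visible growth.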
# [20] = test system: Aspergillus niger; test: Antifungal activity against Aspergillus niger after 48 hrs by microdilution susceptibility method; how it was run: as §4
# [21] = test system: Curvularia lunata; test: Antifungal activity against Curvularia lunata after 48 hrs by microdilution susceptibility method; how it was run: as §4
Structure (SMILES),zone of inhibition at 200 µg/disc [1],zone of inhibition at 100 µg/disc [2],zone of inhibition at 200 µg/disc [3],zone of inhibition at 100 µg/disc [4],zone of inhibition at 200 µg/disc [5],zone of inhibition at 200 µg/disc [6],zone of inhibition at 200 µg/disc [7],zone of inhibition at 200 µg/disc [8],zone of inhibition at 100 µg/disc [9],zone of inhibition at 100 µg/disc [10],zone of inhibition at 100 µg/disc [11],zone of inhibition at 200 µg/disc [12],zone of inhibition at 100 µg/disc [13],zone of inhibition at 100 µg/disc [14],MIC [15],MIC [16],MIC [17],MIC [18],MIC [19],MIC [20],further results
Cc1ccc([C@H]2CNN=C2S(=O)(=O)Cc2nnc(S)n2N)cc1,37 mm,24 mm,38 mm,22 mm,29 mm,26 mm,24 mm,28 mm,27 mm,35 mm,34 mm,39 mm,25 mm,32 mm,–,–,–,–,–,–,–
O=S(=O)(Cc1nnc(S)o1)C1=NNC[C@@H]1c1ccccc1,19 mm,15 mm,21 mm,14 mm,15 mm,18 mm,16 mm,16 mm,13 mm,16 mm,17 mm,22 mm,14 mm,17 mm,–,–,–,–,–,–,–
Cc1ccc([C@H]2CNN=C2S(=O)(=O)Cc2nnc(S)o2)cc1,20 mm,12 mm,21 mm,10 mm,16 mm,14 mm,12 mm,15 mm,13 mm,17 mm,16 mm,18 mm,12 mm,16 mm,–,–,–,–,–,–,–
O=C(N[C@H](CO)[C@H](O)c1ccc([N+](=O)[O-])cc1)C(Cl)Cl [CHLORAMPHENICOL],–,40 mm,–,42 mm,41 mm,44 mm,45 mm,39 mm,38 mm,–,–,–,35 mm,–,6.25 µg/mL,12.5 µg/mL,6.25 µg/mL,6.25 µg/mL,–,–,–
O=S(=O)(Cc1nnc(S)s1)C1=NNC[C@@H]1c1ccccc1,24 mm,15 mm,28 mm,17 mm,23 mm,20 mm,20 mm,21 mm,20 mm,25 mm,26 mm,29 mm,18 mm,22 mm,–,–,–,–,–,–,–
CC(=O)N1CCN(c2ccc(OCC3COC(Cn4ccnc4)(c4ccc(Cl)cc4Cl)O3)cc2)CC1 (configuration not stated) [KETOCONAZOLE],42 mm,–,39 mm,–,–,–,–,–,–,36 mm,41 mm,44 mm,–,38 mm,–,–,–,–,12.5 µg/mL,6.25 µg/mL,MIC [21]: 6.25 µg/mL
Cc1ccc([C@H]2CNN=C2S(=O)(=O)Cc2nnc(S)s2)cc1,26 mm,18 mm,24 mm,16 mm,19 mm,21 mm,19 mm,17 mm,16 mm,22 mm,20 mm,23 mm,14 mm,24 mm,–,–,–,–,–,–,–
Nn1c(S)nnc1CS(=O)(=O)C1=NNC[C@@H]1c1ccc(Cl)cc1,43 mm,23 mm,40 mm,26 mm,36 mm,25 mm,28 mm,35 mm,34 mm,36 mm,39 mm,42 mm,32 mm,40 mm,12.5 µg/mL,50 µg/mL,50 µg/mL,12.5 µg/mL,25 µg/mL,25 µg/mL,MIC [21]: 12.5 µg/mL
O=S(=O)(Cc1nnc(S)s1)C1=NNC[C@@H]1c1ccc(Cl)cc1,31 mm,22 mm,29 mm,24 mm,31 mm,27 mm,26 mm,29 mm,28 mm,26 mm,23 mm,26 mm,25 mm,28 mm,100 µg/mL,200 µg/mL,200 µg/mL,200 µg/mL,100 µg/mL,200 µg/mL,MIC [21]: 100 µg/mL
O=S(=O)(Cc1nnc(S)o1)C1=NNC[C@@H]1c1ccc(Cl)cc1,18 mm,11 mm,18 mm,11 mm,18 mm,13 mm,14 mm,17 mm,15 mm,14 mm,16 mm,19 mm,13 mm,15 mm,–,–,–,–,–,–,–
